In brackets after ≈: the same amount, converted by molar mass.

The subject of assay [1] is Micrococcus luteus. Nature of the assay: Antibacterial activity against Micrococcus luteus ATCC 4698 after 24 hrs by two-fold serial dilution method. The class given is functional. The note with it: ATCC 4698, 24 h. An outline of the steps:
(§1)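 MIC taken as the lowest concentration giving complete growth inhibition, by standard two-fold serial dilution in 96-well plates following NCCLS. Stocks in DMSO, diluted in Mueller–Hinton broth. Inoculum adjusted with sterile saline to 1 × 10⁵ CFU. DMSO with inoculum and no drug served as solvent control. Growth read visually and spectrophotometrically, in triplicate.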

The test system of assay [2] is Candida albicans. Nature of the assay: Antifungal activity against Candida albicans ATCC 76615 after 24 hrs by two-fold serial dilution method. The settings on record: ATCC 76615, 24 h. It is filed as functional. An outline of the steps:
(§2)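 Spore suspension in sterile distilled water from one-day-old cultures on Sabouraud agar, final 1–5 × 10³ spore mL⁻¹. Compound stocks diluted in sterile RPMI 1640 as two-fold serial dilutions in microdilution plates. MIC is the lowest concentration completely inhibiting growth. Growth monitored visually and spectrophotometrically, in triplicate.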

Assay [3] deals with Salmonella typhi. In words: Antibacterial activity against Bacillus typhi after 24 hrs by two-fold serial dilution method. The class given is functional, Salmonella enterica subsp. enterica serovar Typhi. The note with it: Salmonella enterica. A digest of the protocol: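 Two-fold serial dilution in 96-well plates following NCCLS; compounds dissolved in DMSO as stocks, then diluted in Mueller-Hinton broth; bacterial suspension adjusted with sterile saline to 1 × 10⁵ CFU; MIC taken as lowest concentration completely inhibiting growth, monitored visually and spectrophotometrically; DMSO-plus-inoculum well as solvent control; triplicate.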

Assay [4] deals with Pseudomonas aeruginosa. In words: Antibacterial activity against Pseudomonas aeruginosa ATCC 27853 after 24 hrs by two-fold serial dilution method. It is filed as functional. The note with it: ATCC 27853, 24 h. An outline of the steps:
as §1

Assay [5] relates to Candida. In words: Antifungal activity against Candida mycoderma after 24 hrs by two-fold serial dilution method. The class given is functional. An outline of the steps: as §2
Assay [6] relates to Bacillus. Nature of the assay: Antibacterial activity against Bacillus proteus ATCC 13315 after 24 hrs by two-fold serial dilution method. The class given is functional. The settings on record: ATCC 13315, 24 h. A digest of the protocol: as §1
The subject of assay [7] is Staphylococcus aureus. In words: Antibacterial activity against methicillin-resistant Staphylococcus aureus N315 after 24 hrs by two-fold serial dilution method. The settings on record: N315, 24 h. It is filed as functional.
Assay [8] deals with Aspergillus flavus. Nature of the assay: Antifungal activity against Aspergillus flavus after 24 hrs by two-fold serial dilution method. It is filed as functional. An outline of the steps: as §2
The subject of assay [9] is Saccharomyces cerevisiae. Nature of the assay: Antifungal activity against Saccharomyces cerevisiae after 24 hrs by two-fold serial dilution method. It is filed as functional. A digest of the protocol:
as §2

Assay [10] relates to Staphylococcus aureus. In words: Antibacterial activity against Staphylococcus aureus ATCC 6538 after 24 hrs by two-fold serial dilution method. The class given is functional. The note with it: ATCC 6538, 24 h.
Assay [11] concerns Escherichia coli. In words: Antibacterial activity against Escherichia coli JM109 after 24 hrs by two-fold serial dilution method. The class given is functional. The settings on record: JM109, 24 h.
The subject of assay [12] is Bacillus subtilis. In words: Antibacterial activity against Bacillus subtilis ATCC 21216 after 24 hrs by two-fold serial dilution method. It is filed as functional. The note with it: ATCC 21216, 24 h. A digest of the protocol: as §1
Assay [13] concerns Cyberlindnera jadinii. Nature of the assay: Antifungal activity against Candida utilis after 24 hrs by two-fold serial dilution method. The class given is functional. The settings on record: Williopsis jadinii. An outline of the steps:
as §2

What is called MIC is the smallest concentration in the dilution series that meets the test's criterion for growth inhibition. A higher MIC goes with a less susceptible organism. With `Fc1ccc(NCc2nc3ccccc3[nH]2)cc1`, the MIC turned out to be 64 µg/mL (≈ 265 µM) in [1]; 64 µg/mL (≈ 265 µM) in assay [2]; 128 µg/mL (≈ 531 µM) in assay [3]; 64 µg/mL (≈ 265 µM) in [4]; 32 µg/mL (≈ 133 µM) in assay [5]; 32 µg/mL (≈ 133 µM) in [6]. Also, the MIC in assay [7] was found to be 64 µg/mL (≈ 265 µM); in assay [8] it was 32 µg/mL (≈ 133 µM); in assay [9], 64 µg/mL (≈ 265 µM); in assay [10], 32 µg/mL (≈ 133 µM); in assay [11], 64 µg/mL (≈ 265 µM); in [12], 32 µg/mL (≈ 133 µM). Further, 32 µg/mL (≈ 133 µM) was the least that counted as inhibitory in [13] (MIC).
In the case of `Clc1ccc(NCc2nc3ccccc3[nH]2)cc1`, the MIC in assay [1] was 32 µg/mL (≈ 124 µM); in [2] it was 64 µg/mL (≈ 248 µM); in assay [3], 128 µg/mL (≈ 497 µM); in [4], 128 µg/mL (≈ 497 µM); in [5], 64 µg/mL (≈ 248 µM); in [6], 64 µg/mL (≈ 248 µM). For the same compound, the MIC in [7] was found to be 32 µg/mL (≈ 124 µM); in [8] it was 64 µg/mL (≈ 248 µM); in assay [9], 64 µg/mL (≈ 248 µM); in assay [10] it was 64 µg/mL (≈ 248 µM); in assay [11], 32 µg/mL (≈ 124 µM); in assay [12] it was 64 µg/mL (≈ 248 µM). The same compound came in with a minimum inhibitory concentration (MIC) in assay [13] of 32 µg/mL (≈ 124 µM).
Turning to `Ic1ccc(NCc2nc3ccccc3[nH]2)cc1`, the MIC was found to be 128 µg/mL (≈ 367 µM) in [1]; 64 µg/mL (≈ 183 µM) in [2]; 64 µg/mL (≈ 183 µM) in [3]; 128 µg/mL (≈ 367 µM) in assay [4]; 128 µg/mL (≈ 367 µM) in assay [5]; 64 µg/mL (≈ 183 µM) in assay [6]. Moreover, the MIC stood at 128 µg/mL (≈ 367 µM) in assay [7]; 128 µg/mL (≈ 367 µM) in assay [8]; 64 µg/mL (≈ 183 µM) in assay [9]; 64 µg/mL (≈ 183 µM) in assay [10]; 64 µg/mL (≈ 183 µM) in assay [11]; 64 µg/mL (≈ 183 µM) in assay [12]. Also, in assay [13], the MIC is 64 µg/mL (≈ 183 µM).
As for `Cc1ccc(NCc2nc3ccccc3[nH]2)cc1`, the MIC is 512 µg/mL (≈ 2160 µM) in assay [1]; 32 µg/mL (≈ 135 µM) in assay [2]; 64 µg/mL (≈ 270 µM) in [3]; 64 µg/mL (≈ 270 µM) in [4]; 256 µg/mL (≈ 1080 µM) in [5]; 16 µg/mL (≈ 67.4 µM) in assay [6]. Further, the MIC in [7] stood at 128 µg/mL (≈ 539 µM); in assay [8], 128 µg/mL (≈ 539 µM); in assay [9], 64 µg/mL (≈ 270 µM); in assay [10], 32 µg/mL (≈ 135 µM); in assay [11], 64 µg/mL (≈ 270 µM); in assay [12] it was 64 µg/mL (≈ 270 µM). Also, the minimum inhibitory concentration (MIC) in [13] was 32 µg/mL (≈ 135 µM).
Regarding `Fc1ccc(NCc2nc3ccccc3[nH]2)c(F)c1`, the minimal inhibitory concentration (MIC) in [1] turned out to be 64 µg/mL (≈ 247 µM); in assay [2] it was 64 µg/mL (≈ 247 µM); in [3], 32 µg/mL (≈ 123 µM); in [4], 64 µg/mL (≈ 247 µM); in [5], 32 µg/mL (≈ 123 µM); in assay [6], 16 µg/mL (≈ 61.7 µM). Besides, the MIC in [7] was determined as 64 µg/mL (≈ 247 µM); in assay [8] it was 64 µg/mL (≈ 247 µM); in [9], 32 µg/mL (≈ 123 µM); in [10] it was 16 µg/mL (≈ 61.7 µM); in [11], 16 µg/mL (≈ 61.7 µM); in [12] it was 32 µg/mL (≈ 123 µM). This compound gave an MIC in [13] of 32 µg/mL (≈ 123 µM).
Consider `Clc1ccc(NCc2nc3ccccc3[nH]2)c(Cl)c1`, for which the MIC in assay [1] worked out at 64 µg/mL (≈ 219 µM); in [2], 32 µg/mL (≈ 110 µM); in [3] it was 128 µg/mL (≈ 438 µM); in [4], 64 µg/mL (≈ 219 µM); in assay [5] it was 32 µg/mL (≈ 110 µM); in [6], 64 µg/mL (≈ 219 µM). Further, the MIC in [7] came to 64 µg/mL (≈ 219 µM); in assay [8], 64 µg/mL (≈ 219 µM); in assay [9], 64 µg/mL (≈ 219 µM); in assay [10], 64 µg/mL (≈ 219 µM); in [11] it was 32 µg/mL (≈ 110 µM); in [12], 32 µg/mL (≈ 110 µM). Also, in assay [13], the MIC was 32 µg/mL (≈ 110 µM).
`CCCN(Cc1nc2ccccc2[nH]1)c1ccc(C)cc1`: the MIC amounted to 128 µg/mL (≈ 458 µM) in assay [1]; 128 µg/mL (≈ 458 µM) in assay [2]; 128 µg/mL (≈ 458 µM) in [3]; 256 µg/mL (≈ 916 µM) in [4]; 128 µg/mL (≈ 458 µM) in [5]; 128 µg/mL (≈ 458 µM) in assay [6]. For the same compound, the MIC in assay [7] was found to be 256 µg/mL (≈ 916 µM); in assay [8] it was 128 µg/mL (≈ 458 µM); in assay [9], 128 µg/mL (≈ 458 µM); in assay [10] it was 128 µg/mL (≈ 458 µM); in [11] it was 128 µg/mL (≈ 458 µM); in assay [12], 64 µg/mL (≈ 229 µM). The same compound yielded an MIC in [13] of 64 µg/mL (≈ 229 µM).
`CCCCCCN(Cc1nc2ccccc2[nH]1)c1ccc(C)cc1`: the minimum inhibitory concentration (MIC) was determined as 64 µg/mL (≈ 199 µM) in [1]; 64 µg/mL (≈ 199 µM) in assay [2]; 64 µg/mL (≈ 199 µM) in [3]; 64 µg/mL (≈ 199 µM) in assay [4]; 128 µg/mL (≈ 398 µM) in assay [5]; 256 µg/mL (≈ 796 µM) in assay [6]. Moreover, the MIC in assay [7] came to 128 µg/mL (≈ 398 µM); in assay [8], 64 µg/mL (≈ 199 µM); in assay [9], 64 µg/mL (≈ 199 µM); in [10] it was 128 µg/mL (≈ 398 µM); in [11] it was 256 µg/mL (≈ 796 µM); in assay [12], 128 µg/mL (≈ 398 µM). In assay [13], this compound returned an MIC of 128 µg/mL (≈ 398 µM).
